Measurements as given in ChEMBL document CHEMBL3244367, “Synthesis and determination of antiviral activity of the 2'(3')-O-methyl derivatives of ribavirin (1-beta-D-ribofuranosyl-1,2,4-triazole-3-carboxamide)” (1977).
In brackets after ≈: the same amount, converted by molar mass. Activity calls are given as the source filed them. The rule behind the calls is not given here.

Legend:
Poliovirus 1 = assay: Antiviral activity against Poliovirus type 1 infected in human HeLa cells assessed as inhibition of virus-induced cytopathogenicity treated immediately after virus adsorption measured 2 days after virus infection; assay type: functional; conditions: Enterovirus C, 48 h
[1] = system: Vesicular stomatitis virus; assay: Antiviral activity against Vesicular stomatitis virus infected in primary rabbit kidney cells assessed as inhibition of virus-induced cytopathogenicity treated immediately after virus adsorption measured 2 days after virus infection; assay type: functional; conditions: 48 h
Coxsackievirus B4 = assay: Antiviral activity against Coxsackievirus B4 infected in human HeLa cells assessed as inhibition of virus-induced cytopathogenicity treated immediately after virus adsorption measured 2 days after virus infection; assay type: functional; conditions: Enterovirus B, 48 h
kidney = assay: Inhibition of DNA synthesis in primary rabbit kidney cells assessed as inhibition of [3H]thymidine incorporation into DNA at 100 ug/mL; assay type: functional, cell-based; conditions: Oryctolagus cuniculus
How it was run: (§1)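 Host-cell DNA synthesis in primary rabbit kidney cells, measured as [methyl-3H]thymidine incorporation into DNA. ID50 is the dose inhibiting thymidine incorporation by 50%. The highest concentration tested was 100 μg/mL.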

Human alphaherpesvirus 1 = assay: Antiviral activity against Herpes simplex virus 1 infected in primary rabbit kidney cells assessed as inhibition of virus-induced cytopathogenicity treated immediately after virus adsorption measured 3 days after virus infection; assay type: functional; conditions: Human alphaherpesvirus 1, 72 h
How it was run: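 Compound added right after virus adsorption; 100 CCID50 virus per culture. Cytopathogenicity was scored once complete in untreated infected controls. The value is the concentration giving 50% inhibition of viral cytopathogenicity.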

[2] = Inhibition of DNA synthesis in primary rabbit kidney cells assessed as inhibition of [3H]thymidine incorporation into DNA; assay type: functional; conditions: Oryctolagus cuniculus, read-out: ID50 (the source's name); how it was run: as §1

Row | Compound | MIC50 (Poliovirus 1) [µg/mL] | MIC50 [1] [µg/mL] | MIC50 (Coxsackievirus B4) [µg/mL] | inhibition (kidney) | MIC50 (Human alphaherpesvirus 1) [µg/mL] | IC50 [2] [µg/mL]
1 | CO[C@H]1[C@@H](O)[C@H](n2cnc(C(N)=O)n2)O[C@@H]1CO | > 200 | > 200 | > 200 | inactive | > 200 | 
2 | NC(=O)c1ncn([C@@H]2O[C@H](CO)[C@@H](O)[C@H]2O)n1 [RIBAVIRIN] | 40 (≈ 164 µM) | 70 (≈ 287 µM) | 40 (≈ 164 µM) |  | 20 (≈ 81.9 µM) | 20 (≈ 81.9 µM)
3 | CO[C@@H]1[C@H](O)[C@@H](CO)O[C@H]1n1cnc(C(N)=O)n1 | > 200 | > 200 | > 200 | inactive | > 200 | 
